# Compounds with a hit are over-represented: about 1.6% of the library has one in this group of screens.
# procasp7 counter: counter-screen for procaspase-3 activators: activators of human procaspase-7. AID 463210. recombinant procaspase-7, Ac-DEVD-pNA absorbance 405 nm; D23A/D198A/D206A triple mutant, cannot self-cleave; scale: DMSO 0, 5 µM enzyme 100. P55210. activation, % at 8.5 µM. hit rate 0.093% among 330,000;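 active = percent activation above the screen-wide mean plus 3 SD, cut at about 25% in these data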
#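 Replicates: singlicate. Assay system: Procaspase-7 triple mutant (PC-7 D3A). Signal: 405 nm absorbance of p-nitroaniline. Times: 1 h preincubation, 2 h reaction. Buffer or medium: Zinc-free HEPES pH 7.4 with 300 mM NaCl, 0.01% Triton X-100. Also added: DEVD-pNA substrate. Benchmarks: DMSO wells as 0%, DMSO with 5 µM added PC-7 as 100%.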
# PLC-beta3 inh: inhibitors of human phospholipase C beta3. Q01970. Purified PLC-beta3, fluorogenic substrate, fluorescence. inhibition, % at 12.2 µM. hit rate 0.18% among 370,000; in the data active = inhibition above about 11%;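 note: 0% = median of compound wells on plate and 100% = full blocker control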
# procasp3 activ: activators of human procaspase-3; activation, % at 8.5 µM; recombinant procaspase-3 D3A, Ac-DEVD-pNA absorbance 405 nm; hit rate 0.11% among 330,000;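 active = activation above the mean of all tested compounds plus 3 SD, cut at about 21% in these data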;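 note: 0% = DMSO alone and 100% = DMSO wells spiked with extra 5 µM PC-3 D3A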
#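 Assay system – Procaspase-3 D3A mutant, all three cleavage aspartates alanine · Controls – DMSO-only low control, 5 µM PC-3 D3A high control · Schedule – 1 h compound preincubation, 2 h substrate hydrolysis at 25 °C · Signal – 405 nm absorbance of p-nitroaniline, reads at 0 and 120 min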
# sPLA2-III inh: Blocks human group III sPLA2 activity; QFRET BODIPY PC-A2 liposome hydrolysis, fluorescence; inhibition, % at 12.2 µM; hit rate 0.56% among 370,000; AID 743126;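 active = inhibition above mean plus 3 SD of compounds lying within the high and low control bounds, cut at about 19% in these data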;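 note: 0% = median of test compound wells and 100% = no enzyme DMSO wells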
# PLCg1 inh: blocks human PLC-gamma1 enzyme activity; P19174; purified PLC-gamma1, fluorogenic substrate, fluorescence; inhibition, % at 12.2 µM; hit rate 0.84% among 370,000; AID 720700; in the data active = inhibition above about 9.5%
# Target sequence (P19174 whole entry, looked up): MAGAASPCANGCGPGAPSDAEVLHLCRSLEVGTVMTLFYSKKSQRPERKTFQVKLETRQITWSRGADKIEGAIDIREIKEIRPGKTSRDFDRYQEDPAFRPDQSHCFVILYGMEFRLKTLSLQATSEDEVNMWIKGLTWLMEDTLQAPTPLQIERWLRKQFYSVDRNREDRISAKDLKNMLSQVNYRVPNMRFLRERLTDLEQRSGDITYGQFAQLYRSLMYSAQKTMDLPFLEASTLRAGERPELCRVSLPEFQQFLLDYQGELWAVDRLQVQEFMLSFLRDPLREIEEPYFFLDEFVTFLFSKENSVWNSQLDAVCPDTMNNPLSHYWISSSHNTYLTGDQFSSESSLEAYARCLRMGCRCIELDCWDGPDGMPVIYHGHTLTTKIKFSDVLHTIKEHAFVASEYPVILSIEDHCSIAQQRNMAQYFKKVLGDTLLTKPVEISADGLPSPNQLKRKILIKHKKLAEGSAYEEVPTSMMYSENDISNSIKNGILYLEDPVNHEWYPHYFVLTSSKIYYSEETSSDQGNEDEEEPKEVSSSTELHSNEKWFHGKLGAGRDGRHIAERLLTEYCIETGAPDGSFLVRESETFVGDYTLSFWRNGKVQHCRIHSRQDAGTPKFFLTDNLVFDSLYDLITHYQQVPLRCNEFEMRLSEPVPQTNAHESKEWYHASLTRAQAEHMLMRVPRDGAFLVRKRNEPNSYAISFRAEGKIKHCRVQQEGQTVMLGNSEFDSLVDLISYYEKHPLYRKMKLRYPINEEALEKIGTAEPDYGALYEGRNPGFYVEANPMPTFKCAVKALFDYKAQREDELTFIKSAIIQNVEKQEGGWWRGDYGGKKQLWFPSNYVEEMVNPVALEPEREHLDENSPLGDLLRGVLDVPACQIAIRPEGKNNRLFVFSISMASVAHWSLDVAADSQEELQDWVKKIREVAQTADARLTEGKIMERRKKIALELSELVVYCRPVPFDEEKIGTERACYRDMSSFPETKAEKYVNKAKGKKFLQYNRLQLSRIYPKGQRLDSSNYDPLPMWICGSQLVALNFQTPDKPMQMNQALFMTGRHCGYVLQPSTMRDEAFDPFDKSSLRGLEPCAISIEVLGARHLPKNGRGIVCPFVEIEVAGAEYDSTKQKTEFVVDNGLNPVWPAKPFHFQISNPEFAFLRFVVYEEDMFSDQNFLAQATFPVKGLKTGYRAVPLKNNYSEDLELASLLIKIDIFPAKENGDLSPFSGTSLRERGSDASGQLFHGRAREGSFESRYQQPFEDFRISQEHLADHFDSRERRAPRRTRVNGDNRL
# The depositor's hits bear a star; i = inactive; . = no result given.
SMILES,procasp7 counter,PLC-beta3 inh,procasp3 activ,sPLA2-III inh,PLCg1 inh
Cn1c(CC(=O)Nc2ccc(F)cc2)nnc1SCC(=O)Nc1nncs1,12,-1,-5,2,1
CCCc1ccc(C2C3=C(CC(C)(C)CC3=O)NC3=C2C(=O)c2ccccc23)cc1 (stereo unspecified),12,6,-7,1,10*
Cc1cccc(NC(=O)CSc2nc(NS(=O)(=O)c3ccccc3)cc(=O)[nH]2)c1,2,-1,0,-9,4
O=C(C(=Cc1ccc(O)cc1)c1ccccc1)c1ccccc1,.,1,.,-27,11*
Cc1ccc(NC(=S)c2nc3ccccc3[nH]2)c(C)c1,-6,2,1,31*,6
NC(=O)CC(NC(=O)Cc1cccc2ccccc12)c1ccc(N2CCC(N3CCCCC3)CC2)c([N+](=O)[O-])c1 (stereo unspecified),-2,4,-7,2,2
O=C(O)c1cc(N2N=C(C(F)(F)F)/C(=C/C=C/c3ccco3)C2=O)ccc1Cl,.,1,.,-9,63*
COCCn1c(SCC(=O)Nc2ccccc2)nc2c1c(=O)[nH]c(=O)n2C,-2,2,4,4,9.8*
Cc1ccc(CNC(=O)/C(C#N)=C\c2ccc(N(C)C)cc2)cc1,-54,.,22*,.,.
Cc1onc(-c2ccccc2Cl)c1C(=O)N1CCOC12CCN(c1cccc(F)n1)CC2,-4,4,-1,-6,0
O=C(Nc1ccccc1Cl)c1cc(C2CCCN(C(=O)c3ccccc3)C2)on1 (stereo unspecified),.,11*,.,-10,7
COc1ccc(N2CSC3=C(C#N)C(c4cccs4)CC(=O)N3C2)cc1 (stereo unspecified),-20,0,-7,9,9.9*
CC(C)C[C@@H](CSc1ccccc1)N1CCN(C)CCC1=O,-2,7,-1,1,9.7*
CCOc1ccc(CN(C)C(=O)c2ccc(S(=O)(=O)N(C)c3ccccc3OC)cc2)cc1,-2,-2,-4,-16,10*
COc1ccc(-c2cc(C(=O)OCC(=O)NC3CC3)c3ccccc3n2)cc1,26*,i,44*,2,i
O=C1CC(c2ccc3c(c2)OCO3)C2=C(CCCC2=O)N1 (stereo unspecified),-4,3,3,3,10*
O=C(Nc1ccc(Cl)cc1)Nc1ccc(Cl)c(Cl)c1,2,0,0,3,-1
CC1=C(C(=O)OCc2ccccc2)C(c2ccccc2OS(=O)(=O)c2ccc([N+](=O)[O-])cc2)NC(=O)N1CCCC(=O)O (stereo unspecified),3,2,15,3,-1
C=CC[C@@H](CC(=O)N(CCO)Cc1ccccc1)C(=O)NC[C@@H](OC(=O)[C@@H](CC=C)Cc1ccc(F)cc1)c1ccccc1,16,3,-7,-29,10*
O=C1C(=O)N(CCO)C(c2ccccc2)/C1=C(\O)c1ccccc1 (stereo unspecified),-6,2,-9,15,4
CCc1ccc(NC(=O)CN(CC(=O)Nc2ccc(CC)cc2)CC(C)O)cc1 (stereo unspecified),7,-1,-7,-25,11*
CCOC(=O)C1(C(=O)OCC)Cc2c([nH]c3ccccc23)[C@]2(N1)C(=O)N(C)c1ccc(Br)cc12,.,-4,.,-16,10*
COc1ccccc1NC(=O)c1ccc(C)c(S(=O)(=O)N2CCCCC2)c1,-6,-1,-2,-16,13*
CC(=O)N1N=C(N)SC1c1ccc(Cl)c(Cl)c1 (stereo unspecified),.,-7,.,1,1
Cc1nc2ccc(S(=O)(=O)N3CCCCC3)cc2s1,1,-3,-5,-1,1
SMILES,procasp7 counter,PLC-beta3 inh,procasp3 activ,sPLA2-III inh,PLCg1 inh
CS(=O)(=O)N(CC(=O)NCCC1=CCCCC1)C1CCCCC1,6,0,-4,4,3
COc1ccc(C(c2c(O)ccc3ccccc23)N2CCOCC2)c(OC)c1 (stereo unspecified),-22,-7,-31,20*,-4
Oc1ccc(O)c(C=NNC(=S)NC2CC3CC2C2C=CCC32)c1 (stereo unspecified),.,-81,.,19,-51
C[C@H](CO)N1C[C@H](C)[C@@H](CN(C)C(=O)CN2CCOCC2)Oc2cc(Br)ccc2S1(=O)=O,.,2,.,0,1
CN(C)c1ccc(C=c2c3ccccc3n3c2cc(-c2ccc(Cl)cc2)[n+]3C)cc1,.,-100,.,48*,-73
CCOC(=O)C1CCN(C(=O)c2cc(S(=O)(=O)N3CCCCCC3)ccc2OC)CC1,3,4,1,0,4
CCCCn1nnnc1C(c1ccccc1)N1CCN(c2ccc(C)cc2)CC1 (stereo unspecified),.,11*,.,0,-2
Cc1ccc(S(=O)(=O)NC(CC(C)C)C(=O)Nc2ccncc2)cc1 (stereo unspecified),-2,-5,4,13,-1
COc1ccc(F)cc1-c1cc(C(=O)N2CCc3ccccc3C2)[nH]n1,.,11*,.,6,11*
CC(C)C[C@@H](NC(=O)OC(C)(C)C)C(=O)N1O[C@]23C=C[C@]14C[C@@H](O)CC[C@]4(C)C2CC[C@]1(C)[C@@H]([C@H](C)/C=C/[C@H](C)C(C)C)CC[C@H]13 (stereo partly specified),.,1,.,2,2
O=C(OCC(=O)C12CC3CC(CC(C3)C1)C2)c1ccccn1,3,-1,-2,-4,5
CN(C(=O)c1cccc(NC(=O)Cc2cccc(NC(=O)C3CCN(C(=O)C4CC4)CC3)c2)c1)C1CC1,.,10,.,9,13*
CCOC(=O)c1ccc(-c2c(-c3ccc4c(c3)OCO4)noc2C)cc1F,-1,7,-8,-15,3
Cc1cc(C(=O)COC(=O)c2ccc3c(c2)OCO3)c(C)n1Cc1cccs1,6,4,-1,1,10*
CC(=O)c1c(C)[nH]c(C(=O)OCC(=O)Nc2cc(Cl)ccc2[N+](=O)[O-])c1C,-5,10,10,0,11*
O=C(CC(CC(=O)c1ccccc1)c1ccccc1)c1ccccc1,9,-2,3,-5,-1
O=C1NC[C@@H](CCCCN2CCN(CCC3CCCCC3)C(=O)C2=O)N(Cc2ccccc2)C1=O,.,6,.,5,14*
COC(=O)C(C(=O)OC)C1C=CCN(C(C)=O)C1 (stereo unspecified),.,0,.,-5,29*
OC(c1ccccc1)C(O)c1ccccc1 (stereo unspecified),5,11*,1,4,6
CCOc1ccccc1NS(=O)(=O)c1cn(C)nc1C,9,1,4,-3,1
CCCc1nc2sc3c(c2c(=O)n1N)CCC3,7,1,0,-2,1
CCCCC(=O)NC(c1ccccc1)c1ccc2cccnc2c1O (stereo unspecified),-2,-14,0,11,-9

# Source: PubChem BioAssay
